Experimental data published in ChEMBL document CHEMBL1828603, “Synthesis, antimicrobial activity and possible mechanism of action of 9-bromo-substituted indolizinoquinoline-5,12-dione derivatives” (2011).
Converted amounts (≈) assume the structure as drawn. The source made the active and inactive calls. The calls are words filed in the database; no cut-off is given here.

Columns and labels:
[1] = target: DNA gyrase (Staphylococcus aureus) (UniProt P0A0K8+P20831); assay: Inhibition of Staphylococcus aureus DNA gyrase supercoiling activity using pHOT1 DNA as substrate at 125 uM after 60 mins by agarose gel electrophoretic analysis; format: protein-complex assay
Sequence of DNA gyrase (Staphylococcus aureus) (P0A0K8 2-644 limits assumed): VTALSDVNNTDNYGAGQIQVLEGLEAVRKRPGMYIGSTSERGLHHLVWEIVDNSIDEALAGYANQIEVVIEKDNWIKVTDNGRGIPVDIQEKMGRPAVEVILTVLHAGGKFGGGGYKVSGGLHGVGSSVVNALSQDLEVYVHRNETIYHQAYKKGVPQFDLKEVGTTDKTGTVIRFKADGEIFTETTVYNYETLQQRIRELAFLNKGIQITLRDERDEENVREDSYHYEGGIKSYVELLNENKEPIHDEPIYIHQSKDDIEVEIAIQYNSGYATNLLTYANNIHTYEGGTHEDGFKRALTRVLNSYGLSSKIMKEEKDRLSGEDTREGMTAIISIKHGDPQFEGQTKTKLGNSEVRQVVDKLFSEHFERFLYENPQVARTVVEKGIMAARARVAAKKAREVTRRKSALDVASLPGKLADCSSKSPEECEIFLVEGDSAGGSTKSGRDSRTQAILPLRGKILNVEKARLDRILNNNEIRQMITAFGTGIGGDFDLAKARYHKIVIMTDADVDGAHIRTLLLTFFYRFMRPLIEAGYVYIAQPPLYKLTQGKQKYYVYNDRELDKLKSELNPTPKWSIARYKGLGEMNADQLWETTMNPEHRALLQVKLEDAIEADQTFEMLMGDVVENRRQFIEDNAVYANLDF
Sequence of DNA gyrase (Staphylococcus aureus) (P20831 whole entry partner): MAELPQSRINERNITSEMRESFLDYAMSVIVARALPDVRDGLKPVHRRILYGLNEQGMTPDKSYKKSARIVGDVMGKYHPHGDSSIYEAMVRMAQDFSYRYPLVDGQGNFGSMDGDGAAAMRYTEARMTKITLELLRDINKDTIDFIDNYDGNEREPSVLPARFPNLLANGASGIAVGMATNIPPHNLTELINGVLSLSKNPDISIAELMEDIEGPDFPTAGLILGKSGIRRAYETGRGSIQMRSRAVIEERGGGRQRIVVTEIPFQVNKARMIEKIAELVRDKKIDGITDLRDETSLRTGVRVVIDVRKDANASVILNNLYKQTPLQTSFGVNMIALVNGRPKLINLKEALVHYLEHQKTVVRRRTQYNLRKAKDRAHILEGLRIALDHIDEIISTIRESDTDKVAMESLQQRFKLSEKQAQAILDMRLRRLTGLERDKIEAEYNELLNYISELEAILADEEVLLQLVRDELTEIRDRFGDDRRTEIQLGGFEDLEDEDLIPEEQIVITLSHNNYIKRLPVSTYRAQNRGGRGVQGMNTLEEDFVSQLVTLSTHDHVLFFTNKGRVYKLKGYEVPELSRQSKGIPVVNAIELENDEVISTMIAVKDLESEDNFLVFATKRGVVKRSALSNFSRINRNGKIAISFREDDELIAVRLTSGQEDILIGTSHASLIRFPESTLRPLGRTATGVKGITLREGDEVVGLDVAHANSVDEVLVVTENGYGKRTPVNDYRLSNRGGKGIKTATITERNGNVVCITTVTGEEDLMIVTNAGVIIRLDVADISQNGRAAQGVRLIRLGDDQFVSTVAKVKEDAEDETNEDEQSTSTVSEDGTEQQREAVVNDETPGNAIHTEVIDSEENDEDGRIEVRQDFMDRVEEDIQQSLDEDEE
Procedure, shortened: (§1)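 Supercoiling assay with 1 U DNA gyrase (E. coli or S. aureus) and 0.5 µg relaxed pHOT1 DNA in Tris–HCl pH 7.5 buffer (KCl, MgCl2, DTT, spermidine, 1 mM ATP, glycerol, BSA), ± compound, 37 °C for 60 min. Stopped with proteinase K, run on 1% agarose in TAE at 3 V/cm, stained with Gel Red and imaged under UV.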

Escherichia coli [2] = assay: Inhibition of Escherichia coli topoisomerase 4 assessed as decatenation of kDNA at 25 uM after 30 mins by electrophoresis
Procedure, shortened: (§2)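 Decatenation assay with 1 U Topo IV and 200 ng catenated kDNA in HEPES–KOH pH 7.6 buffer (potassium glutamate, magnesium acetate, DTT, 1 mM ATP, BSA), 37 °C for 30 min. Stopped with chloroform/iso-amyl alcohol (24:1), then run on 1% agarose gel in TAE at 10 V/cm.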

Escherichia coli [3] = assay: Inhibition of Escherichia coli DNA gyrase supercoiling activity using pHOT1 DNA as substrate at 100 uM after 60 mins by agarose gel electrophoretic analysis; procedure, shortened: as §1
Staphylococcus aureus [4] = assay: Ratio of MIC for vancomycin to compound for methicillin-resistant Staphylococcus aureus ATCC 43300 by broth microdilution method; format: functional
Staphylococcus aureus [5] = assay: Antimicrobial activity against methicillin-resistant Staphylococcus aureus isolate 071410 by broth microdilution method; format: functional
Procedure, shortened: (§3)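 MRSA clinical isolates from Guangzhou Liuhuaqiao Hospital, China. Tested by two-fold broth dilution in Mueller-Hinton broth from a top concentration of 64 µg/ml. Compound in DMSO was added to culture at 5 × 10^5 cells/ml and serially halved. Plates were incubated at 37 °C overnight with OD600 read-out. MIC came from ≥2 independent experiments.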

Staphylococcus aureus [6] = assay: Antimicrobial activity against methicillin-resistant Staphylococcus aureus isolate 82896 by broth microdilution method; format: functional; procedure, shortened: as §3
Escherichia coli [7] = assay: Inhibition of Escherichia coli topoisomerase 4-mediated relaxation of supercoiled pBR322 DNA at 125 uM after 30 mins by agarose gel electrophoretic analysis
Procedure, shortened: (§4)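 Relaxation assay with 1 U Topo IV and 0.5 µg supercoiled pBR322 DNA in HEPES–KOH pH 7.6 buffer (potassium glutamate, magnesium acetate, DTT, 1 mM ATP, BSA), 37 °C for 30 min. Stopped with chloroform/iso-amyl alcohol (24:1), then run on 1% agarose gel in TAE at 5 V/cm.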

Staphylococcus aureus [8] = assay: Antimicrobial activity against methicillin-resistant Staphylococcus aureus isolate 071843 by broth microdilution method; format: functional; procedure, shortened: as §3
Staphylococcus aureus [9] = assay: Antimicrobial activity against methicillin-resistant Staphylococcus aureus isolate 80754 by broth microdilution method; format: functional; procedure, shortened: as §3
Staphylococcus aureus [10] = assay: Antimicrobial activity against methicillin-resistant Staphylococcus aureus isolate 82924 by broth microdilution method; format: functional; procedure, shortened: as §3
Staphylococcus aureus [11] = assay: Antimicrobial activity against methicillin-resistant Staphylococcus aureus isolate 0441 by broth microdilution method; format: functional; procedure, shortened: as §3
Enterococcus faecalis = assay: Antimicrobial activity against Enterococcus faecalis ATCC 29212 by two fold microdilution method; format: functional
Procedure, shortened: (§5)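 Two-fold broth microdilution in Mueller-Hinton broth. Compound in DMSO added to bacterial culture at 5 × 10^5 cells/ml, starting at 64 µg/ml, then serially doubled down. Incubated at 37 °C overnight and read as OD600. MIC taken as the minimum inhibitory concentration, obtained in at least two independent experiments.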

Staphylococcus aureus [12] = assay: Inhibition of Staphylococcus aureus topoisomerase 4-mediated relaxation of supercoiled pBR322 DNA at 1 uM after 30 mins by agarose gel electrophoretic analysis; procedure, shortened: as §4
Staphylococcus aureus [13] = assay: Antimicrobial activity against methicillin-resistant Staphylococcus aureus isolate 7365 by broth microdilution method; format: functional; procedure, shortened: as §3
Staphylococcus aureus [14] = assay: Inhibition of Staphylococcus aureus topoisomerase 4 assessed as decatenation of kDNA at 125 uM after 30 mins by electrophoresis; procedure, shortened: as §2
Escherichia coli [15] = assay: Inhibition of Escherichia coli DNA gyrase supercoiling activity using pHOT1 DNA as substrate at 1 uM after 60 mins by agarose gel electrophoretic analysis; procedure, shortened: as §1
Pseudomonas aeruginosa = assay: Antimicrobial activity against Pseudomonas aeruginosa ATCC 27853 by two fold microdilution method; format: functional; procedure, shortened: as §5
Streptococcus = assay: Antimicrobial activity against hemolytic Streptococcus Group B CMCC 32210 by two fold microdilution method; format: functional; procedure, shortened: as §5
Staphylococcus aureus [16] = assay: Antimicrobial activity against methicillin-resistant Staphylococcus aureus isolate 071429 by broth microdilution method; format: functional; procedure, shortened: as §3
Staphylococcus aureus [17] = assay: Antimicrobial activity against methicillin-resistant Staphylococcus aureus ATCC 43300 by two fold microdilution method; format: functional
Procedure, shortened: (§6)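 Two-fold serial dilution in Mueller-Hinton broth, starting at 64 µg/ml. Compound was added as a DMSO solution to bacterial culture at 5 × 10^5 cells/ml, then double-diluted. Plates were incubated overnight at 37 °C and OD600 was read. MIC was taken from at least two independent experiments.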

[18] = system: Staphylococcus epidermidis; assay: Antimicrobial activity against Staphylococcus epidermidis ATCC 12228 by two fold microdilution method; format: functional; procedure, shortened: as §5
Staphylococcus aureus [19] = assay: Antimicrobial activity against methicillin-resistant Staphylococcus aureus isolate 72754 by broth microdilution method; format: functional; procedure, shortened: as §3
[20] = system: Salmonella enterica subsp. enterica serovar Paratyphi B; assay: Antimicrobial activity against Salmonella paratyphi B CMCC 50094 by two fold microdilution method; format: functional; procedure, shortened: as §6
Candida albicans = assay: Antifungal activity against Candida albicans ATCC 10231 by two fold microdilution method; format: functional
Escherichia coli [21] = assay: Antimicrobial activity against Escherichia coli ATCC 25922 by two fold microdilution method; format: functional; procedure, shortened: as §5
Staphylococcus aureus [22] = assay: Inhibition of Staphylococcus aureus topoisomerase 4-mediated relaxation of supercoiled pBR322 DNA at 25 uM after 30 mins by agarose gel electrophoretic analysis; procedure, shortened: as §4
Staphylococcus aureus [23] = assay: Antimicrobial activity against methicillin-resistant Staphylococcus aureus isolate 82731 by broth microdilution method; format: functional; procedure, shortened: as §3
Staphylococcus aureus [24] = assay: Antimicrobial activity against methicillin-resistant Staphylococcus aureus isolate 83160 by broth microdilution method; format: functional; procedure, shortened: as §3
Staphylococcus aureus [25] = assay: Antimicrobial activity against Staphylococcus aureus ATCC 25923 by two fold microdilution method; format: functional; procedure, shortened: as §6

CCOC(=O)c1c2c(n3cc(Br)ccc13)C(=O)c1ncccc1C2=O
inhibition [1]: inactive
inhibition (Escherichia coli [2]): Active
inhibition (Escherichia coli [3]): 98%
Ratio (Staphylococcus aureus [4]): 16
MIC (Staphylococcus aureus [5]): 0.032 µg/mL (≈ 0.0802 µM)
MIC (Staphylococcus aureus [6]): 0.032 µg/mL (≈ 0.0802 µM)
inhibition (Escherichia coli [7]): inactive
MIC (Staphylococcus aureus [8]): 0.016 µg/mL (≈ 0.0401 µM)
MIC (Staphylococcus aureus [9]): 0.063 µg/mL (≈ 0.158 µM)
MIC (Staphylococcus aureus [10]): 0.032 µg/mL (≈ 0.0802 µM)
MIC (Staphylococcus aureus [11]): 0.032 µg/mL (≈ 0.0802 µM)
MIC (Enterococcus faecalis): 0.016 µg/mL (≈ 0.0401 µM)
inhibition (Staphylococcus aureus [12]): Active
MIC (Staphylococcus aureus [13]): 0.063 µg/mL (≈ 0.158 µM)
inhibition (Staphylococcus aureus [14]): 84%
inhibition (Escherichia coli [15]): 78%
MIC (Pseudomonas aeruginosa): > 64 µg/mL
MIC (Streptococcus): 0.031 µg/mL (≈ 0.0777 µM)
MIC (Staphylococcus aureus [16]): 0.016 µg/mL (≈ 0.0401 µM)
MIC (Staphylococcus aureus [17]): 0.063 µg/mL (≈ 0.158 µM)
MIC [18]: 0.063 µg/mL (≈ 0.158 µM)
MIC (Staphylococcus aureus [19]): 0.016 µg/mL (≈ 0.0401 µM)
MIC [20]: 64 µg/mL (≈ 160 µM)
MIC (Candida albicans): > 64 µg/mL
MIC (Escherichia coli [21]): > 64 µg/mL
inhibition (Staphylococcus aureus [22]): Active
MIC (Staphylococcus aureus [23]): 0.016 µg/mL (≈ 0.0401 µM)
MIC (Staphylococcus aureus [24]): 0.016 µg/mL (≈ 0.0401 µM)
MIC (Staphylococcus aureus [25]): 0.063 µg/mL (≈ 0.158 µM)
